Measured values from ChEMBL document CHEMBL5131497, “Design, Synthesis, and Characterization of TNP-2198, a Dual-Targeted Rifamycin-Nitroimidazole Conjugate with Potent Activity against Microaerophilic and Anaerobic Bacterial Pathogens” (J Med Chem, 2022).
Converted amounts (≈) assume the structure as drawn. The source made the active and inactive calls. The calls are words filed in the database; no cut-off is given here.

Tests used:
[1] = system: Clostridioides difficile; assay: Resistance development in Clostridioides difficile MMX 4381 assessed as mutation prevention concentration using at 1.90 x 10^8 CFU inoculum; format: functional; details: dose 0.5 µg/ml
[2] = Oral bioavailability in Beagle dog at 25 mg/kg; format: ADME, organism-based, Canis lupus familiaris; details: in vivo
[3] = Drug distribution in Sprague-Dawley rat stomach tissue measured at 6 hrs; format: ADME, tissue-based; details: read-out: Ct
In short: (§1)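 Sprague–Dawley rats were dosed with TNP-2198. Concentrations were measured in plasma (ng/mL) and in tissues or contents (ng/g) at 0.5, 2, 6, 12 and 24 h after dosing. Values below the limit of quantification are reported as BLOQ.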

[4] = Drug distribution in Sprague-Dawley rat stomach tissue measured at 0.5 hrs; format: ADME, tissue-based; details: read-out: Ct; in short: as §1
[5] = Drug distribution in Sprague-Dawley rat vaginal secretion measured at 24 hrs; format: ADME, tissue-based, Vaginal fluid; details: female, read-out: Ct; in short: as §1
[6] = system: Bacteroides fragilis; assay: Antibacterial activity against metronidazole-resistant Bacteroides fragilis MMX 3387; format: functional
[7] = Drug distribution in Sprague-Dawley rat ascites fluid measured at 2 hrs; format: ADME, tissue-based, Ascitic fluid; details: read-out: Ct; in short: as §1
[8] = Drug distribution in Sprague-Dawley rat vaginal secretion measured at 6 hrs; format: ADME, tissue-based, Vaginal fluid; details: female, read-out: Ct; in short: as §1
[9] = Drug distribution in Sprague-Dawley rat plasma measured at 2 hrs; format: ADME, cell-free; in short: as §1
[10] = Drug distribution in Sprague-Dawley rat large intestine tissue measured at 2 hrs; format: ADME, tissue-based; details: read-out: Ct; in short: as §1
[11] = system: Clostridioides difficile; assay: Antibacterial activity against Clostridioides difficile clinical isolate USA; format: functional
[12] = Drug distribution in Sprague-Dawley rat large intestine content measured at 6 hrs; format: ADME, tissue-based; details: read-out: Ct; in short: as §1
[13] = Clearance in Beagle dog at 5 mg/kg, iv; format: ADME, organism-based, Canis lupus familiaris; details: in vivo
In short: (§2)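 Plasma PK after single intravenous or oral dosing. Mice C57BL/6 at 5 mg/kg IV or 20 mg/kg PO; Sprague–Dawley rats at 10 mg/kg IV or 50 mg/kg PO; beagle dogs at 5 mg/kg IV or 25 mg/kg PO. AUC reported in ng·h/mL. Clearance from the IV arms in mL/min·kg.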

[14] = system: Phocaeicola vulgatus; assay: Antibacterial activity against metronidazole-resistant Bacteroides vulgatus 3490; format: functional
[15] = system: Helicobacter pylori; assay: Bactericidal activity against Helicobacter pylori ATCC 700824 assessed as reduction in CFU at 4 to 16 times MIC by time kill assay; format: functional, organism-based
[16] = system: Gardnerella vaginalis; assay: Antibacterial activity against Gardnerella vaginalis ATCC 49145; format: functional
[17] = Half life in Beagle dog at 5 mg/kg, iv; format: ADME, organism-based, Canis lupus familiaris; details: in vivo
In short: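 Single-dose PK of TNP-2198 was run in C57BL/6 mice (IV 5 mg/kg; PO 20 mg/kg) and beagle dogs (IV 5 mg/kg; PO 25 mg/kg). Terminal half-life (h) was derived from plasma profiles, together with Tmax, Vdss, CL, AUC and oral bioavailability.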

[18] = Drug distribution in Sprague-Dawley rat vaginal tissue measured at 12 hrs; format: ADME, tissue-based, Vagina; details: female, read-out: Ct; in short: as §1
[19] = Tmax in C57BL/6 mouse at 20 mg/kg, po; format: ADME, organism-based; details: in vivo
[20] = Volume of distribution at steady state in Beagle dog at 5 mg/kg, iv; format: ADME, organism-based, Canis lupus familiaris; details: in vivo, read-out: Vdss
[21] = system: Helicobacter pylori; assay: Resistance development in Helicobacter pylori MMX 3719 assessed as spontaneous resistance frequency using at 1.90 x 10^8 CFU inoculum at 0.5 ug/ml; format: functional; details: dose 0.5 µg/ml
In short: (§3)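 H. pylori MMX 3719 exposed to 0.5, 1, 2 and 4 µg/mL drug with an inoculum of 1.90×10^8 CFU at each level. Two independent tests were run, and resistant colonies were counted and averaged. A spontaneous resistance frequency was reported for each concentration, and the MPC was taken across the concentrations tested.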

[22] = Drug distribution in Sprague-Dawley rat plasma measured at 24 hrs; format: ADME, cell-free; details: BLD = below limit of detection; in short: as §1
[23] = AUC in Sprague-Dawley rat at 50 mg/kg, po; format: ADME, organism-based; design: dose 50 mg/kg, route po; details: in vivo; in short: as §2
[24] = system: Clostridioides difficile; assay: Antibacterial activity against rifampicin/fluoroquinolone-resistant Clostridioides difficile CB1942 harboring rpoBQ489K/gyrAD71Y/T82A mutant measured after 3 days; format: functional; details: CB1942, 72 h, time 3 day
[25] = Drug distribution in Sprague-Dawley rat stomach tissue measured at 2 hrs; format: ADME, tissue-based; details: read-out: Ct; in short: as §1
[26] = Drug distribution in Sprague-Dawley rat plasma measured at 12 hrs; format: ADME, cell-free; in short: as §1
[27] = Drug distribution in Sprague-Dawley rat brain measured at 6 hrs; format: ADME, tissue-based; details: read-out: Ct; in short: as §1
[28] = system: Helicobacter pylori; assay: Antibacterial activity against Helicobacter pylori clinical isolate USA; format: functional
[29] = system: Helicobacter pylori; assay: Antibacterial activity against rifampicin-resistant Helicobacter pylori CB1903 harboring rpoBD530V mutant measured after 5 days by agar dilution method; format: functional; details: CB1903, 120 h, time 5 day
In short: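 Agar dilution per CLSI. Wild-type ATCC 700392 (CB1531) and its derivatives carry defined resistance determinants. Drugs, alone or in 1:1 molar mixtures, were diluted 2-fold from 100× stocks into Mueller–Hinton agar with aged (≥2 weeks) sheep blood (5% v/v). MIC read after 5 days at 35 °C under microaerobic conditions from a campylobacter gas-generating system.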

[30] = Drug distribution in Sprague-Dawley rat ascites fluid measured at 6 hrs; format: ADME, tissue-based, Ascitic fluid; details: read-out: Ct; in short: as §1
[31] = system: Clostridioides difficile; assay: Antibacterial activity against fluoroquinolone-resistant Clostridioides difficile CB1939 measured after 3 days; format: functional; details: CB1939, 72 h, time 3 day
[32] = Oral bioavailability in C57BL/6 mouse at 20 mg/kg; format: ADME, organism-based; details: in vivo
[33] = Drug distribution in Sprague-Dawley rat large intestine content measured at 24 hrs; format: ADME, tissue-based; details: read-out: Ct; in short: as §1
[34] = Volume of distribution at steady state in Sprague-Dawley rat at 10 mg/kg, iv; format: ADME, organism-based; details: in vivo, read-out: Vdss
[35] = system: Helicobacter pylori; assay: Resistance development in Helicobacter pylori MMX 3719 assessed as spontaneous resistance frequency using at 1.90 x 10^8 CFU inoculum at 1 ug/ml; format: functional; details: dose 1 µg/ml; in short: as §3
[36] = Drug distribution in Sprague-Dawley rat stomach content measured at 12 hrs; format: ADME, tissue-based; details: read-out: Ct; in short: as §1
[37] = system: Bacteroides ovatus; assay: Antibacterial activity against metronidazole-resistant Bacteroides ovatus MMX 3504; format: functional
[38] = Drug distribution in Sprague-Dawley rat ascites fluid measured at 24 hrs; format: ADME, tissue-based, Ascitic fluid; details: in vivo, BLD = below limit of detection; in short: as §1
[39] = Drug distribution in Sprague-Dawley rat brain measured at 2 hrs; format: ADME, tissue-based; details: read-out: Ct; in short: as §1
[40] = Drug distribution in Sprague-Dawley rat vaginal secretion measured at 2 hrs; format: ADME, tissue-based, Vaginal fluid; details: female, read-out: Ct; in short: as §1
[41] = system: Syrian golden hamster; assay: Antibacterial activity against Clostridioides difficile UNT-103-1 infected in Syrian hamster assessed as survival at 5 mg/kg, po administered once a daily for 5 days after 18 hrs post 10 mg/kg clindamycin treatment; format: functional, Mesocricetus auratus; details: time 5 day
In short: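 Male Golden Syrian hamsters (80-90 g), housed singly, were gavaged with C. difficile UNT103-1 grown in sporulation medium broth and diluted to OD600 1 in prereduced broth. […] From 18 h later, drug or vehicle was given by oral gavage once daily for 5 days. Survival was recorded through day 21.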

[42] = Volume of distribution at steady state in C57BL/6 mouse at 5 mg/kg, iv; format: ADME, organism-based; details: in vivo, read-out: Vdss
[43] = system: Helicobacter pylori; assay: Antibacterial activity against Helicobacter pylori infected in C57/BL6 mouse assessed as bacterial load in stomach at 5 mg/kg administered twice daily via oral gavage starting from 7 days post inoculation and administered for 7 days (reference value: 5.25 log10CFU); format: functional; details: time 7 day

CO[C@H]1/C=C/O[C@@]2(C)Oc3c(C)c(O)c4c(c3C2=O)C2=NC3(CCN(CCn5c([N+](=O)[O-])cnc5C)CC3)NC2=C(NC(=O)/C(C)=C\C=C\[C@H](C)[C@H](O)[C@@H](C)[C@@H](O)[C@@H](C)[C@H](OC(C)=O)[C@@H]1C)C4=O [RIFASUTENIZOL]
Activity [1]: 1 µg/mL
bioavailability [2]: 65%
concentration at 6 h [3]: 10600 ng/g
concentration at 0.5 h [4]: 113000 ng/g
concentration at 24 h [5]: 54.6 ng/g
MIC [6]: 0.015 µg/mL (≈ 0.0159 µM)
concentration at 2 h [7]: 5270 ng/g
concentration at 6 h [8]: 6240 ng/g
concentration at 2 h [9]: 2640 ng/mL
concentration at 2 h [10]: 8410 ng/g
MIC [11]: 0.002 µg/mL (≈ 0.00212 µM)
MIC90 [11]: 1 µg/mL (≈ 1.06 µM)
concentration at 6 h [12]: 84300 ng/g
clearance [13]: 20 mL/min/kg
MIC [14]: 0.03 µg/mL (≈ 0.0318 µM)
Activity [15]: Active
MIC [16]: 0.004 µg/mL (≈ 0.00424 µM)
half-life [17]: 3.9 h
concentration at 12 h [18]: 35.8 ng/g
Tmax [19]: 0.5 h
Vd [20]: 2.8 L/kg
Activity [21]: <5 10^-9No_unit
Cp [22]: Bld
AUC [23]: 15400 ng·h/mL
MIC [24]: 0.06 µg/mL (≈ 0.0636 µM)
concentration at 2 h [25]: 72500 ng/g
concentration at 12 h [26]: 4.33 ng/mL
concentration at 6 h [27]: 156 ng/g
MIC [28]: ≤ 0.001 µg/mL
MIC90 [28]: 0.125 µg/mL (≈ 0.132 µM)
MIC [29]: 0.125 µg/mL (≈ 0.132 µM)
concentration at 6 h [30]: 3480 ng/g
MIC [31]: ≤ 0.002 µg/mL
bioavailability [32]: 20%
concentration at 24 h [33]: 53.9 ng/g
Vd [34]: 1.6 L/kg
Activity [35]: <5 10^-9No_unit
concentration at 12 h [36]: 138 ng/g
MIC [37]: 0.12 µg/mL (≈ 0.127 µM)
Ct [38]: Bld
concentration at 2 h [39]: 392 ng/g
concentration at 2 h [40]: 43700 ng/g
Activity [41]: 100%
Vd [42]: 0.9 L/kg
Activity [43]: 2.89 log10CFU
